In ChEMBL document CHEMBL4014306, “Pyrazolopyrimidines as Potent Stimulators for Transient Receptor Potential Canonical 3/6/7 Channels” (J Med Chem, 2017):
Active and inactive are the calls of the source. No cut-off for these calls is given here.

Columns and labels:
Format in all cases: cell-based
HEK293 = test: Induction of membrane potential depolarization in HEK293 cells measured for 2.5 mins by FLIPR assay; conditions: human, hek293, 2.5 min
In short: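 Parental HEK293 cells on a FlexStation at 32 °C, loaded with Fluo4-AM or FMP dye, in 2 mM Ca2+ extracellular saline, pH 7.4. Compound added and fluorescence read as F/F0.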

[1] = molecular target: T1, Short transient receptor potential channel 6 (Mus musculus) (UniProt Q61143); test: (§1) Agonist activity at mouse TRPC6 expressed in HEK293 cells co-expressing Gq11-PLCbeta fused M5 receptor assessed as increase in intracellular calcium level by Fluo-4-AM dye-based fluorescence assay
T1 sequence (whole entry): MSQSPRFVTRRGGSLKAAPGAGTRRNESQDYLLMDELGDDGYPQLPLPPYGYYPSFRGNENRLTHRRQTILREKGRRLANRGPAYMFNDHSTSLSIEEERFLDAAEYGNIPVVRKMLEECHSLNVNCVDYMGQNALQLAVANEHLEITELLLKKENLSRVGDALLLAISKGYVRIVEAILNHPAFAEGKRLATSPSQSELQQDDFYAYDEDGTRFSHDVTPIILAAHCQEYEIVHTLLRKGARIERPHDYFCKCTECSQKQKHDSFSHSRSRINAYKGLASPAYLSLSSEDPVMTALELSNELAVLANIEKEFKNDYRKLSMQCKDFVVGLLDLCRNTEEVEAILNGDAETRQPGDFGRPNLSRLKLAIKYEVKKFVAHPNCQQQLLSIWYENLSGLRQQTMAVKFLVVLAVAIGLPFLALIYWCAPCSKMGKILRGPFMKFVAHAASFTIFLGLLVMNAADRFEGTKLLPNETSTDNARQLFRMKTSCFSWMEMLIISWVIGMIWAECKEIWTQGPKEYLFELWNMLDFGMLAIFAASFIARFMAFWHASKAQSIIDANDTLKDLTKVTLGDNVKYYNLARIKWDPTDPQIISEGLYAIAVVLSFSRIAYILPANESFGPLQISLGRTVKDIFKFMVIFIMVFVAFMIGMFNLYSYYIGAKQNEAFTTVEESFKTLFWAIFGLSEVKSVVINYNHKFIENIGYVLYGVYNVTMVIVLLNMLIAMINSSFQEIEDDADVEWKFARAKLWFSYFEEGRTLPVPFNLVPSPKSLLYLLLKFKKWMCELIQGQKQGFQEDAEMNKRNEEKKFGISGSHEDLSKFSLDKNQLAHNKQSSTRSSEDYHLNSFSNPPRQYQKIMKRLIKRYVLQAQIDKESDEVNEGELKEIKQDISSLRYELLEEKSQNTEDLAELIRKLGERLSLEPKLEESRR
In short: (§2)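 Stable HEK293 line coexpressing mouse TRPC6 and M5 receptor, held under G418 and hygromycin B. Cells are loaded with Fluo4-AM or Fluo8-AM in 2 mM Ca2+ extracellular solution at pH 7.4 with 2 mM probenecid, and read at 32 °C as ΔF/F0.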

[2] = molecular target: T2, Short transient receptor potential channel 6 (Mus musculus, UniProt Q61143); test: as §1; in short: as §2
T2 sequence (Q61143 whole entry): T1 sequence (whole entry)

[3] = molecular target: T3, Short transient receptor potential channel 7 (Homo sapiens) (UniProt Q9HCX4); test: Antagonist activity at human TRPC7 receptor expressed in HEK293 cells assessed as channel desensitization up to 30 uM in presence of 0.1 mM Ca2+ by whole cell patch-clamp method
T3 sequence (whole entry): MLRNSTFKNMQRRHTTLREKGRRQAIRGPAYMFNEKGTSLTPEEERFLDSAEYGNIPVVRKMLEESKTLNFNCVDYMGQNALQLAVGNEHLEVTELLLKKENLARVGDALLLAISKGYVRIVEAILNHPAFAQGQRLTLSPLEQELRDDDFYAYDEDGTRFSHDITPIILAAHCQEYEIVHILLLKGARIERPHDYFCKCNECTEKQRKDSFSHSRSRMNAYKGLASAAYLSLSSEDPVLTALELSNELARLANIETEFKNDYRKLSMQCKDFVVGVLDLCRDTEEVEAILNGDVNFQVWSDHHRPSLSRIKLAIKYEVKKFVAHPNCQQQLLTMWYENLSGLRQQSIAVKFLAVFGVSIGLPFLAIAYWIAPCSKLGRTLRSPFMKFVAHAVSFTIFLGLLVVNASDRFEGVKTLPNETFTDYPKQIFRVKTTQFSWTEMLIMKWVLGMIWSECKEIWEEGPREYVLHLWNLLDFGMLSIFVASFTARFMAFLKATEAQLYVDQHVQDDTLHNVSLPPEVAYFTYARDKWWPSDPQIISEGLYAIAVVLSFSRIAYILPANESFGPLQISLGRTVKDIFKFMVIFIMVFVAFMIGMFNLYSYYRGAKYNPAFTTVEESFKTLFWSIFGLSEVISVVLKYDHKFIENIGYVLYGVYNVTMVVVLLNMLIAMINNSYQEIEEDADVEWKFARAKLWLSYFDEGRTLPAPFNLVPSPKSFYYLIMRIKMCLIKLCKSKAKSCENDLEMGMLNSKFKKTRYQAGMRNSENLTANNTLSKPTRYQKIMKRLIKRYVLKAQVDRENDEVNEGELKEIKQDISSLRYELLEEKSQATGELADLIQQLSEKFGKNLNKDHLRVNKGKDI
In short: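 Whole-cell clamp of TRPC6/M5 or TRPC7 HEK293 cells with 0.1 mM Ca2+ bath and 400 nM free Ca2+ pipette. Ramps +100 to −100 mV every 1 s. Increasing concentrations given consecutively by perfusion (TRPC6 highest 20–100 μM; TRPC7 up to 30 μM). Currents at positive and negative potentials followed for desensitization.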

[4] = Selectivity ratio of EC50 for mouse TRPC6 expressed in HEK293 cells co-expressing Gq11-PLCbeta fused M5 receptor assessed as increase in intracellular calcium level to EC50 for human TRPC3 expressed in HEK293 cells assessed as induction of membrane depolarization in presence of 0.5 mM Ca2+

Row | SMILES | Activity (HEK293) | Activity [1] | EC50 [2] | inhibition [3] | Ratio EC50 [4]
1 | CCOC(=O)N1CCC(c2cc(O)n3nc(C)c(-c4ccc(F)cc4)c3n2)CC1 | Non-Toxic | Dose-dependent effect | 7.2 µM | Active | –
2 | CCOC(=O)N1CCC(c2cc(O)n3nc(C)c(-c4ccc(C(F)(F)F)cc4)c3n2)CC1 | – | – | – | – | > 70
